Measurements taken from ChEMBL document CHEMBL4765374, “8-Alkynyl-3-nitroimidazopyridines display potent antitrypanosomal activity against both T. b. brucei and cruzi” (Eur J Med Chem, 2020).
Converted amounts (≈) assume the structure as drawn.

Assays:
[1] = Thermodynamic solubility of the compound in phosphate buffer at pH 7.4 by shake flask method; format: physicochemical; settings: read-out: Therm_solubility
Summary of the method: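 Miniaturized shake-flask method: a 20 mM DMSO stock was diluted into phosphate buffer pH 7.4 (n=3), sonicated and shaken for 24 h at room temperature, then centrifuged. Supernatant was mixed 1:1 with acetonitrile and quantified by UV spectrophotometry at the compound's λmax against a calibration curve.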

[2] = Tmax in Swiss albino mouse at 100 mg/kg, po; format: ADME, organism-based; settings: in vivo
Summary of the method: (§1)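 Female Swiss mice, 8 weeks, 30-32 g, given a single oral gavage at 100 mg/kg as a suspension in 5% Tween 80/95% carboxymethylcellulose 0.5% in water. Blood (100 µL) was extracted with ACN containing ornidazole as internal standard plus QuEChERS salts, then quantified by positive-ESI LC-MS/MS on a C8 column against whole-blood calibration standards (5 to 1,000 ng/mL).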

[3] = Cytotoxicity against human HepG2 cells assessed as reduction in cell viability after 72 hrs by MTT assay; format: cell-based
Trypanosoma cruzi = test: Antitrypanosomal activity against Trypanosoma cruzi trypomastigotes infected in African green monkey Vero cells incubated for 120 hrs measured on day 6 cells followed by trypomastigotes release by haemocytometer-based light microscopy; format: functional, organism-based
Summary of the method: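 Vero cells, grown 2 days, were infected with T. cruzi CL Brener trypomastigotes at 3:1 parasites to host cells. After 24 h, free parasites were washed off and compounds added (0.1 to 25 µM, 2 to 4-fold dilutions) for 120 h at 37 °C. Trypomastigotes released into the medium by day 6 were pelleted and counted by haemocytometer. EC50 by non-linear regression; two independent experiments, each in triplicate.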

[4] = Cmax in Swiss albino mouse at 100 mg/kg, po; format: ADME, organism-based; parameters: route oral, dose 100 mg/kg; settings: in vivo; summary of the method: as §1
[5] = Genotoxicity in Salmonella typhimurium at 0.25 mM incubated for 48 hrs by Ames test; format: toxicity; settings: salmonella enterica subsp. enterica serovar typhimurium, 250 µM
Summary of the method: (§2)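 Liquid pre-incubation Ames test using S. typhimurium TA97a, TA98, TA100 and TA102 grown overnight in nutrient broth. Cultures were incubated with compound (5-50 mM DMSO stock) and 4% S9 mix for 1 h at 37 °C, then plated in top agar on minimal agar for 48 h at 37 °C in the dark, in duplicate. Positive result: a two-fold rise in revertants over the spontaneous count. Benzo[a]pyrene with S9 as positive control.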

Leishmania donovani [6] = test: Antileishmanial activity against Leishmania donovani BOB (MHOM/SD/62/1S-CL2D) promastigotes overexpressing NTR1 incubated for 72 hrs by resazurin dye based assay; format: functional, organism-based
Summary of the method: (§3)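 Clonal L. donovani LdBOB promastigotes grown at 26 °C in modified M199; NTR1- and NTR2-overexpressing lines maintained with nourseothricin (100 µg/mL). Triplicate 10 mL cultures seeded at 5×10^4 parasites/mL with drug for 72 h; 200 µL aliquots then given 50 µM resazurin, fluorescence (ex 528/em 590 nm) after 4 h more. EC50 from slope-factor equation; experiments repeated at least twice, mean plus standard deviation.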

THP-1 = test: Cytotoxicity against human THP-1 cells assessed as reduction in cell viability after 72 hrs by MTT assay; format: functional
Summary of the method: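 THP-1 cells at 5×10⁴ cells/mL in complete RPMI were exposed in duplicate to compounds in DMSO (final <0.5%) for 72 h at 37 °C. MTT at 0.5 mg/mL for 2 h, formazan dissolved in DMSO, absorbance read at 570 nm with 630 nm reference. CC50 from the dose-response curve, mean of three independent experiments.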

[7] = Selectivity index, ratio of CC50 for human HepG2 cells to EC50 for Trypanosoma brucei brucei AnTat 1.9; format: toxicity; settings: read-out: Selectivity Index
[8] = AUC (0 to infinity) in Swiss albino mouse at 100 mg/kg, po; format: ADME, organism-based; parameters: time infinity, route oral, dose 100 mg/kg; settings: in vivo; summary of the method: as §1
Leishmania donovani [9] = test: Antileishmanial activity against wild type Leishmania donovani BOB (MHOM/SD/62/1S-CL2D) promastigotes incubated for 72 hrs by resazurin dye based assay; format: functional, organism-based; summary of the method: as §3
[10] = Genotoxicity in Salmonella typhimurium at 2.5 mM incubated for 48 hrs by Ames test; format: toxicity; settings: salmonella enterica subsp. enterica serovar typhimurium, 2500 µM; summary of the method: as §2
[11] = Solubility of the compound in aqueous medium at highest dose; format: physicochemical; settings: buffer
Leishmania donovani [12] = test: Antileishmanial activity against Leishmania donovani MHOM/IN/00/DEVI promastigotes assessed as inhibition of metabolic activity measured after 72 hrs by MTT assay; format: functional, organism-based
Summary of the method: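 L. donovani MHOM/IN/00/DEVI promastigotes grown in Schneider's medium with 20% FCS at 27 °C. Log-phase parasites at 10⁶/mL were exposed in duplicate to serial compound concentrations in DMSO (final <0.5%) for 72 h at 27 °C. MTT was added for 4 h and absorbance read at 570 nm. EC50 from non-linear regression, mean of at least three independent experiments.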

[13] = Half life in Swiss albino mouse plasma at 100 mg/kg, po; format: ADME, organism-based; summary of the method: as §1
[14] = Microsomal stability in CD-1 mouse liver microsomes assessed as half life measured after 40 mins in presence of NADPH by LC-MS/MS analysis; format: ADME, Microsome
Summary of the method: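 Female CD-1 mouse microsomes incubated in duplicate at 37 °C in 50 mM phosphate buffer, pH 7.4, with MgCl₂, NADP, glucose-6-phosphate and G6P dehydrogenase. […] Propranolol as reference.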

[15] = Clearance in Swiss albino mouse at 100 mg/kg, po; format: ADME, organism-based; settings: in vivo; summary of the method: as §1
[16] = tested on: Trypanosoma brucei brucei; test: Antitrypanosomal activity against bloodstream form of wild type Trypanosoma brucei brucei S427 trypomastigotes incubated for 72 hrs; format: functional, organism-based; settings: S427, 72 h
Summary of the method: (§4)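 Bloodstream-form T. brucei 'single marker' S427 cultured at 37 °C in HMI9-T with 2.5 µg/mL G418. The NTR1-overexpressing line was kept with 2.5 µg/mL phleomycin and induced with 1 µg/mL tetracycline 48 h before testing. Triplicate cultures seeded at 1×10^5 cells/mL with inhibitor. Cell densities counted after 72 h. EC50 from slope-factor equation.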

[17] = Selectivity index, ratio of CC50 for cytotoxicity against human HepG2 cells to EC50 for antileishmanial activity against Leishmania donovani MHOM/IN/00/DEVI promastigotes; format: toxicity, cell-based; settings: read-out: Selectivity Index
Albumin = Albumin (Homo sapiens, UniProt P02768); test: Protein binding to human albumin by LC-MS analysis; format: ADME; settings: read-out: PB (converted)
Summary of the method: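 Plasma spiked with compound was dialysed at 37 °C in triplicate against phosphate buffer pH 7.2 for 4 h at 300 rpm. Both compartments were sampled and quantified by LC-MS using propranolol as internal standard. Unbound fraction taken from the plasma and buffer peak ratios; recovery checked with a non-incubated spiked plasma.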

Leishmania donovani [18] = test: Antileishmanial activity against Leishmania donovani BOB (MHOM/SD/62/1S-CL2D) promastigotes overexpressing NTR2 incubated for 72 hrs by resazurin dye based assay; format: functional, organism-based; summary of the method: as §3
[19] = tested on: Trypanosoma brucei brucei; test: Antitrypanosomal activity against bloodstream form of Trypanosoma brucei brucei S427 trypomastigotes overexpressing NTR incubated for 72 hrs; format: functional, organism-based; settings: S427, 72 h; summary of the method: as §4
[20] = Effective permeability of the compound at pH 7.4 incubated for 4 hrs by PAMPA-BBB assay; format: ADME; settings: read-out: permeability
Summary of the method: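 Compound diluted from a 20 mM DMSO stock to 100 µM in Prisma HT buffer pH 7.4 and placed in the donor wells. Acceptor membrane coated with BBB-1 lipid, with Brain Sink Buffer in the acceptor wells. Plates incubated 4 h at room temperature without stirring, then read by UV-visible spectra to give Pe. Corticosterone and theophylline served as high and low permeability standards; n=6.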

HepG2 = test: Genotoxicity in human HepG2 cells assessed as induction of DNA damage at 20 to 30 uM incubated for 2 to 72 hrs by alkaline comet assay; format: toxicity, cell-based; settings: hepg2, 30 µM, dose lower 20 µM, time lower 2 hrs, dose upper 30 µM, time upper 72 hrs
Summary of the method: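 HepG2 cells exposed for 2 or 72 h at 20 or 30 µM, then trypsinized and embedded in 0.7% low-melting agarose. Lysis 18 h at 4 °C, pH 10; alkaline electrophoresis (pH >13) for 24 min at 0.8 V/cm. Gels stained with SYBR Gold and imaged. % tail DNA is the median of 50 cells per deposit, three deposits per sample.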

[21] = tested on: Trypanosoma brucei brucei; test: […] activity against Trypanosoma brucei brucei AnTat 1.9 measured after 74 hrs by Alamar blue assay; format: functional, organism-based; settings: AnTat 1.9, 74 h
Summary of the method: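 Bloodstream T. b. brucei AnTat 1.9 grown at 37 °C, 5% CO₂ in MEM with Earle's salts plus mercaptoethanol, L-cysteine, bathocuproine sulfate and 20% heat-inactivated horse serum. Seeded at 2000 parasites/100 µL and exposed in duplicate to compounds in DMSO for 69 h. Alamar Blue then added for 5 h, fluorescence read at ex 530/em 590 nm. EC50 by nonlinear regression from three independent experiments.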

Chain of Albumin (P02768 whole entry): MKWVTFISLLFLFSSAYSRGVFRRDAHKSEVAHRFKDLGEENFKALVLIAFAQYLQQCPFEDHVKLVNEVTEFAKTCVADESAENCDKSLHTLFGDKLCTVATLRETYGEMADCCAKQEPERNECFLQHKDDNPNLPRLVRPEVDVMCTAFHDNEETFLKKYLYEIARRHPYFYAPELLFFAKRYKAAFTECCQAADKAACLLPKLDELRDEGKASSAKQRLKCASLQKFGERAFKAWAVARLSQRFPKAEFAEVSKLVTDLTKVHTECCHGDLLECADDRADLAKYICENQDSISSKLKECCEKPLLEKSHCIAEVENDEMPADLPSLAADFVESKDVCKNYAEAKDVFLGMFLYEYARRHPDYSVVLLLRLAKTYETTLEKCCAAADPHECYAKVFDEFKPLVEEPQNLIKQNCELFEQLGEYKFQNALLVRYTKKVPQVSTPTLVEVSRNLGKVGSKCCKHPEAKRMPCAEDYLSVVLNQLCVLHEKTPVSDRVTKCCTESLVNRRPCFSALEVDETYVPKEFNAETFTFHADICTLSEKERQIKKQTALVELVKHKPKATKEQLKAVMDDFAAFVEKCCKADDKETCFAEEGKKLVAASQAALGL

Work on O=[N+]([O-])c1c(CS(=O)(=O)c2ccccc2)nc2c(C#CCCO)cc(Cl)cn12 yielded a solubility thermodynamic [1] of 70.7 µM (≈ 29.7 µg/mL), a Tmax [2] of 49.8 min and a CC50 at 72 h [3] of over 125000 nM. For the same molecule, the EC50 (Trypanosoma cruzi) was 1200 nM, the Cmax [4] was 394 ng/mL and the Activity [5] was “Toxic”. For the same molecule, the EC50 (Leishmania donovani [6]) was 500 nM, the CC50 (THP-1) was over 100000 nM and the selectivity ratio [7] was over 1790. For the same molecule, the AUC(0-inf) [8] was 1430 ng·h/mL, the EC50 (Leishmania donovani [9]) was 21400 nM and the Activity [10] was “Toxic”. The solubility [11] was “Insoluble”, the EC50 (Leishmania donovani [12]) was 7400 nM and the half-life [13] was 601 min. For the same molecule, the half-life [14] was 16 min, the CL/F [15] was 0.0407 mL/min and the EC50 [16] was 124 nM. For the same molecule, the selectivity ratio [17] was over 16.9, the fraction unbound (Albumin) was 0.015 and the EC50 (Leishmania donovani [18]) was 24500 nM. For the same molecule, the EC50 [19] was 26.5 nM, the Papp at 4 h [20] was 34.6 ×10⁻⁶ cm/s and the Activity (HepG2) was “Non-Toxic”. It also gave an EC50 [21] of 70 nM.
